Results reported in ChEMBL document CHEMBL4831496, “Noncovalent EGFR T790M/L858R inhibitors based on diphenylpyrimidine scaffold: Design, synthesis, and bioactivity evaluation for the treatment of NSCLC” (Eur J Med Chem, 2021).
Activity calls are given as the source filed them. The rule behind the calls is not given here.

Experiments:
[1] = test system: NCI-H1975; assay: Induction of apoptosis in human NCI-H1975 cells assessed as early apoptotic cells at 0.5 uM incubated for 48 hrs by AnnexinV/FITC and propidium iodide staining based flow cytometry analysis (reference value: 1.39%); type: functional
[2] = test system: NCI-H1975; assay: Induction of cell cycle arrest in human NCI-H1975 cells assessed as accumulation of cells at G0/G1 phase at 2 uM incubated for 48 hrs by propidium iodide staining based flow cytometry analysis (reference value: 58.05%); type: functional
[3] = test system: NCI-H1975; assay: Induction of cell cycle arrest in human NCI-H1975 cells assessed as accumulation of cells at G0/G1 phase at 0.125 uM incubated for 48 hrs by propidium iodide staining based flow cytometry analysis (reference value: 58.05%); type: functional
[4] = test system: NCI-H1975; assay: Antimigratory activity against human NCI-H1975 cells assessed as narrowing of scratch width at 0.5 to 2 uM incubated for 24 to 48 hrs by scratch wound healing assay based fluorescence microscopic analysis; type: functional, cell-based; conditions: dose 0.5-2 µM, time 24-48 hrs
Method in brief: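 H1975 monolayers cultured 48 h at 37 °C, then scratched and washed with PBS. Cells treated at […] and imaged by fluorescence microscope at 0, 24 and 48 h, with an untreated negative control.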

[5] = MRT (0 to t) in Sprague-Dawley rat at 25 mg/kg, iv measured for 24 hrs by LC-MS/MS analysis; type: ADME, organism-based; conditions: in vivo
Method in brief: (§1)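 Male Sprague-Dawley rats (200 ± 20 g), acclimatised 1 week at 25 ± 2 °C, 50-60% RH; six rats given 25 mg/kg by tail vein. Retro-orbital blood into heparin at 10, 20, 40 min and 1, 2, 3, 4, 6, 8, 12, 24 h. Plasma ethyl acetate-extracted and quantified by LC-MS/MS, transition m/z 485.3/452.3.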

[6] = test system: NCI-H1975; assay: Induction of apoptosis in human NCI-H1975 cells assessed as viable cells at 0.125 uM incubated for 48 hrs by AnnexinV/FITC and propidium iodide staining based flow cytometry analysis (reference value: 94.9%); type: functional; conditions: read-out: Activity
[7] = AUC (0 to t) in Sprague-Dawley rat at 25 mg/kg, iv measured for 24 hrs by LC-MS/MS analysis; type: ADME, organism-based; parameters: dose 25 mg/kg, time 24 hrs; conditions: in vivo; method in brief: as §1
[8] = test system: NCI-H1975; assay: Induction of cell cycle arrest in human NCI-H1975 cells assessed as accumulation of cells at G2/M phase at 0.5 uM incubated for 48 hrs by propidium iodide staining based flow cytometry analysis (reference value: 30.23%); type: functional
[9] = Clearance in Sprague-Dawley rat at 25 mg/kg, iv measured for 24 hrs by LC-MS/MS analysis; type: ADME, organism-based; conditions: in vivo; method in brief: as §1
[10] = test system: NCI-H1975; assay: Induction of cell cycle arrest in human NCI-H1975 cells assessed as accumulation of cells at G2/M phase at 2 uM incubated for 48 hrs by propidium iodide staining based flow cytometry analysis (reference value: 30.23%); type: functional
[11] = test system: NCI-H1975; assay: Induction of apoptosis in human NCI-H1975 cells assessed as viable cells at 0.5 uM incubated for 48 hrs by AnnexinV/FITC and propidium iodide staining based flow cytometry analysis (reference value: 94.9%); type: functional; conditions: read-out: Activity
[12] = test system: NCI-H1975; assay: Induction of cell cycle arrest in human NCI-H1975 cells assessed as accumulation of cells at S phase at 0.5 uM incubated for 48 hrs by propidium iodide staining based flow cytometry analysis (reference value: 11.72%); type: functional
[13] = target: Epidermal growth factor receptor (Homo sapiens, UniProt P00533); assay: Inhibition of wild type EGFR (unknown origin) measured after 60 mins by ADP-Glo kinase based luminescence assay
Chain of Epidermal growth factor receptor (P00533 whole entry): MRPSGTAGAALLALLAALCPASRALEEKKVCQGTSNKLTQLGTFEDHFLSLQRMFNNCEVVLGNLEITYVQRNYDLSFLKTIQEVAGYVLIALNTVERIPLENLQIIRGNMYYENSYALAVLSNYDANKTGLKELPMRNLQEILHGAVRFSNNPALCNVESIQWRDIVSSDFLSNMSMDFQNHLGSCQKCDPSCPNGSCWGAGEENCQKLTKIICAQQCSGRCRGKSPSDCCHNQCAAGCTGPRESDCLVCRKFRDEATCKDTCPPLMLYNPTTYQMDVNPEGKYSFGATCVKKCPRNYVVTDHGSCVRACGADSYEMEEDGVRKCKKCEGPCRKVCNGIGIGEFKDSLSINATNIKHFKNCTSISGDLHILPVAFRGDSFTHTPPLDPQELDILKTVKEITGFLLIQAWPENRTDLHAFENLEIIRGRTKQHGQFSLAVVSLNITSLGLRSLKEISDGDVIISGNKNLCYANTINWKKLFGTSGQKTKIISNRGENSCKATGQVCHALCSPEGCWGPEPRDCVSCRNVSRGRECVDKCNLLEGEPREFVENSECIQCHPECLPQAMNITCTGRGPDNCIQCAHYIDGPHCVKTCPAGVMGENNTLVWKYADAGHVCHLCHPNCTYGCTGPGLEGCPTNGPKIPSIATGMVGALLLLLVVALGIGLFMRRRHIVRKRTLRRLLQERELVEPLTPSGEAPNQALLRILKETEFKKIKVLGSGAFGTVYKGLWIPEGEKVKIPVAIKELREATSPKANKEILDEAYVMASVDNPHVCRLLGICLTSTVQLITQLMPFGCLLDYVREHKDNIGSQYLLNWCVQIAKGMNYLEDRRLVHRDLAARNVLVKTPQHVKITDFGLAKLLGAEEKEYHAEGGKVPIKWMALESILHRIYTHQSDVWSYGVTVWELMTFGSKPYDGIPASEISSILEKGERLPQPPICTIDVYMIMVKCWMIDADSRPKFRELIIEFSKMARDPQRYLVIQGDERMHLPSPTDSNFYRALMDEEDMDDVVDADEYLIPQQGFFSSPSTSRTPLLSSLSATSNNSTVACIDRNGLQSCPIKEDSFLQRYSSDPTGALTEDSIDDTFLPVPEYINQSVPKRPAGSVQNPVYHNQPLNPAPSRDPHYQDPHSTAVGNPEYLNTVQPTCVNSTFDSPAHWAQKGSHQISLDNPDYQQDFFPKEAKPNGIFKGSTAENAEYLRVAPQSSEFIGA

For O=C(NO)c1ccccc1Nc1nc(Nc2ccc(OCCN3CCOCC3)cc2)ncc1Cl, which Activity [1] is on record?
The Activity was 15.53%.

What about the Activity [2] of the same compound?
The Activity was 57.28%.

And the Activity [3]?
Its Activity is 20.25%.

And the Activity [4]?
The Activity was “Active”.

What about the MRT last at 24 h [5] of the same compound?
The MRT last at 24 h was 8.2 h.

And the viability at 0.125 µM [6]?
The viability at 0.125 µM was 95.7%.

And the AUC(0-t) at 24 h [7]?
The AUC(0-t) at 24 h was 37.6 µg·h/mL.

What about the Activity [8] of the same compound?
Its Activity is 70.99%.

What about the clearance [9] of the same compound?
Its clearance is 0.554 L/h/kg.

And the Activity [10]?
Its Activity is 31.9%.

What about the viability at 0.5 µM [11] of the same compound?
Its viability at 0.5 µM is 83.8%.

What about the Activity [12] of the same compound?
Its Activity is 9.86%.

What about the IC50 [13] of the same compound?
The IC50 was 0.0477 µM.
